Blank lines part the entries; values can stand above or below the compound they belong to.
Assays:
embryonic models = details: cited from earlier work
SALL4 and Aiolos = details: cited from earlier work
human CRBN = details: cited from earlier work
Aqueous solubility study = assay type: physicochemical; details: bidistilled water, 37 °C, 72 h stirring, n = 3
Summary of the method: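 Excess drug (raw powder), coarse suspension or nanosuspension stirred in bidistilled water at 37 °C for 72 h. Samples were centrifuged twice at 15,000 rpm for 30 min, and the clear supernatant was diluted. Drug was quantified by HPLC (C18 column; water:ACN:acetic acid […]; 0.7 mL/min; 306 nm) against a linear calibration curve. n = 3, mean ± SD.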

[1] = Dissolution study in PBS pH 7.4 under sink conditions; assay type: physicochemical; details: PBS pH 7.4, 37 °C
Summary of the method: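 Nanosuspension, coarse suspension or raw powder (1 mg drug each, liquid doses confirmed by HPLC) was added to 100 mL PBS pH 7.4 at 37 °C with magnetic stirring under sink conditions. Samples taken at 1–30 min and 1–8 h were replaced with fresh medium and centrifuged at 15000 rpm for 20 min. Supernatant was assayed by HPLC at 306 nm. At least triplicate, mean ± SD.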

[2] = cited from earlier work; for Dissolution after one minute, coarse suspension / Dissolution after one minute, nanosuspension: 1 min; for Dissolution after one minute, nanosuspension: nanosuspension with Tween 80 as stabilizer
[3] = cited from earlier work

- Aqueous solubility (Aqueous solubility study): 4.8 ± 0.2 µg/mL
- Drug dissolved at first time point (1 minute) ([1]; 1 min): approximately 22%
- Drug dissolved at end of test (8 hours) ([1]; 8 h): 44%
SMILES: Nc1cccc2c1C(=S)N(C1CCC(=O)NC1=O)C2=O (stereo not shown) [MTPOM, 3-monothiopomalidomide]
- Risk of teratogenicity (embryonic models): significantly attenuated risk of teratogenicity
- Degradation of neosubstrates SALL4 and Aiolos (SALL4 and Aiolos): without triggering the subsequent degradation
- Binding to human CRBN (human CRBN): binds to human CRBN

SMILES: COc1ccc2c(c1)c(CC(=O)O)c(C)n2C(=O)c1ccc(Cl)cc1 [indomethacin]
- Dissolution after one minute, coarse suspension [2]: approximately 20%
- Dissolution after 30 minutes, coarse suspension [2]: 40–50%
- Dissolution after one minute, nanosuspension [2]: almost complete dissolution

SMILES: CCC(C)n1ncn(-c2ccc(N3CCN(c4ccc(OCC5COC(Cn6cncn6)(c6ccc(Cl)cc6Cl)O5)cc4)CC3)cc2)c1=O (stereo not shown) [itraconazole]
- Dissolution after one minute, coarse suspension [2]: approximately 20%
- Dissolution after 30 minutes, coarse suspension [2]: 40–50%
- Dissolution after one minute, nanosuspension [2]: almost complete dissolution

SMILES: CC[C@@H]([C@H](C)O)n1ncn(-c2ccc(N3CCN(c4ccc(OC[C@@H]5CO[C@@](Cn6cncn6)(c6ccc(F)cc6F)C5)cc4)CC3)cc2)c1=O [posaconazole]
- Average diameter when nanosized via media milling [3]: 185 nm
